The conditions of data set [1]: 1 M HCl, 298 K; cited from earlier work.
Data set [2] can be described thus: T1-weighted phantom images at 7 T in mouse serum and PBS. The format is physicochemical. Particulars: 25 °C, 0.3 mM in mouse serum. A digest of the protocol: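 T1-weighted phantoms of Gd3+ complex in mouse blood serum were imaged at 7 T. A clinical Gd3+ agent and serum alone served as comparators. A spin echo sequence was used, TE = 10 ms, TR = 400 ms, and signal intensities were read.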

The conditions of data set [3]: cited from earlier work.

Structures are written as SMILES. Read-outs that look alike come from different tables or passages of the source.

As to `O=C([O-])CN1CCNCCN(CC(=O)[O-])CCN(CC(=O)[O-])CC1.[Gd+3]` [GdDO3A], in data set [1], the “kobs dissociation rate constant” value was 0.023 s⁻¹ and the t1/2 dissociation half-life is listed as 0.5 min.
For the compound `O=C([O-])CN1CCN(CC(=O)[O-])CCN(CC(=O)O)CCN(CC(=O)[O-])CC1.[Gd+3]` [GdDOTA], in data set [1], the “kobs dissociation rate constant” value is 1.8e-06 s⁻¹ and the t1/2 dissociation half-life is 6418 min. For the same compound, the “signal intensity, T1-weighted phantom” value in data set [2] is reported as 3.97 × 10^4.
Take `CC(O)CN1CCN(CC(=O)[O-])CCN(CC(=O)[O-])CCN(CC(=O)[O-])CC1.[Gd+3]` (centres unmarked) [GdHPDO3A]: in data set [1], the “kobs dissociation rate constant” value was 0.00026 s⁻¹ and the t1/2 dissociation half-life is 44 min. For the same compound, the r1 relaxivity in data set [3] (20 MHz, 25 °C) is 4.6 mM⁻¹ s⁻¹. In data set [3] (SAP isomer), the “kex^298 water exchange rate” value is 1.56 10^6 s^−1, the “ΔH≠” value is 53 kJ/mol and the “ΔS≠” value is reported as “+52 kJ mol^−1 K^−1”. In data set [3] (TSAP isomer), the “kex^298 water exchange rate” value was 112 10^6 s^−1 and the “ΔH≠” value was 15 kJ/mol. For the same compound, the “τR^298 rotational correlation time” value in data set [3] is 65 ps.

The values are drawn from PMC12778361 (Chemical Science, 2025).
